The test system of one assay is HepG2. Kind of assay: Cytotoxicity against human HepG2 cells assessed as reduction in cell viability incubated for 72 hrs by MTT assay. In kind it is functional, cell-based. Particulars: HepG2, 72 h. In short, it runs like this:
(§1)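 Cells grown in MEM with 10% FBS; about 4×10^3 cells per well, pre-incubated 24 h at 37 °C in 5% CO2, then exposed to compound for 72 h. Seven concentrations, threefold serial dilution from 100 ug/mL initial. MTT at 5 µg/mL terminal concentration for 4 h; formazan dissolved in DMSO, absorbance read at 492 nm against 630 nm reference. IC50 is the average of two determinations.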
For orientation: Tetrazolium assays rely on reduction of a dye to a coloured formazan, in cell work by metabolically active cells.

A further assay deals with A549. Kind of assay: Cytotoxicity against human A549 cells assessed as reduction in cell viability incubated for 72 hrs by MTT assay. In kind it is functional, cell-based. Conditions: A549, 72 h. The method in brief:
as §1

The next assay has as its system PC-3. The assay can be described thus: Cytotoxicity against human PC3 cells assessed as reduction in cell viability incubated for 72 hrs by MTT assay. In kind it is functional, cell-based. Conditions: PC-3, 72 h. In short, it runs like this:
as §1

For the next assay, the system named is MCF7. The assay can be described thus: Cytotoxicity against human MCF7 cells assessed as reduction in cell viability incubated for 72 hrs by MTT assay. In kind it is functional, cell-based. Particulars: MCF7, 72 h. The method in brief:
as §1

Assay [1] addresses Serine/threonine-protein kinase B-raf (Homo sapiens, UniProt P15056). The assay can be described thus: Inhibition of BRAF (unknown origin) incubated for 10 mins using FAM-labeled peptide and ATP by mobility shift assay.
The target in assay [2] is Vascular endothelial growth factor receptor 2 (Homo sapiens, UniProt P35968). Kind of assay: Inhibition of VEGFR2 (unknown origin) incubated for 10 mins using FAM-labeled peptide and ATP by mobility shift assay.
Chain of Vascular endothelial growth factor receptor 2 (P35968 whole entry): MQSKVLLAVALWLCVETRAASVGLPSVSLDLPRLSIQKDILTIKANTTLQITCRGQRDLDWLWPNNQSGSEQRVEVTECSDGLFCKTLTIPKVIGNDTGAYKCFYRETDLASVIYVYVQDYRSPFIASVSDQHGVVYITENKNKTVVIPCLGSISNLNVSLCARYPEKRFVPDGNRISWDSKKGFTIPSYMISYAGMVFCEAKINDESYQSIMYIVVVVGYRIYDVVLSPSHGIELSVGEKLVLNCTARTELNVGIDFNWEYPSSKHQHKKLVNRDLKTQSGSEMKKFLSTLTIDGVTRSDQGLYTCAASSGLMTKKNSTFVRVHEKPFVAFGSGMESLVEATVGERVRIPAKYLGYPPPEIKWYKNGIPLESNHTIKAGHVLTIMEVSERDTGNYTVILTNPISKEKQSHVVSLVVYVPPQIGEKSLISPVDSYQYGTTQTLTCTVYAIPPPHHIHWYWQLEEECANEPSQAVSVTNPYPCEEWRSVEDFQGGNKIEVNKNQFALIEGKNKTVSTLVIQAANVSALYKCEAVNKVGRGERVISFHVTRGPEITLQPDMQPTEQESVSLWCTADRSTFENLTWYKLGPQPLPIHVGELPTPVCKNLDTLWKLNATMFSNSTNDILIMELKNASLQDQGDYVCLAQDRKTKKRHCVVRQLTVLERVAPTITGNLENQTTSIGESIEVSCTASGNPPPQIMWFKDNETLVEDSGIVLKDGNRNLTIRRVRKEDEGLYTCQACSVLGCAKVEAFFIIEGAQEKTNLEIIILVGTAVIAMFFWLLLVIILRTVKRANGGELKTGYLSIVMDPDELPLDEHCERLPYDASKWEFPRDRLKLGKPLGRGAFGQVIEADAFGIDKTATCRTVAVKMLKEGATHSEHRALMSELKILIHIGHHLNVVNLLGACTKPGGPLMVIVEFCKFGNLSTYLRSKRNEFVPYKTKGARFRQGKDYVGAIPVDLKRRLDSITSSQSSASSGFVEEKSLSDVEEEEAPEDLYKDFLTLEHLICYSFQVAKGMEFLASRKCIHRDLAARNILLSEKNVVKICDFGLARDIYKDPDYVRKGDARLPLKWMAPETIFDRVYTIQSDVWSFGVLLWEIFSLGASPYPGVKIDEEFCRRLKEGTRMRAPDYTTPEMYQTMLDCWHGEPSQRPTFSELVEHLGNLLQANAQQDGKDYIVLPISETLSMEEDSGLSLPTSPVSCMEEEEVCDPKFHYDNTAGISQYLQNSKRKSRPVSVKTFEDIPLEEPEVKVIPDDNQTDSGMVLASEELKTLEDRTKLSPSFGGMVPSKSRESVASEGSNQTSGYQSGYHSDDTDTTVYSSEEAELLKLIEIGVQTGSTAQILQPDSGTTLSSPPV

Chain of Serine/threonine-protein kinase B-raf (P15056 whole entry): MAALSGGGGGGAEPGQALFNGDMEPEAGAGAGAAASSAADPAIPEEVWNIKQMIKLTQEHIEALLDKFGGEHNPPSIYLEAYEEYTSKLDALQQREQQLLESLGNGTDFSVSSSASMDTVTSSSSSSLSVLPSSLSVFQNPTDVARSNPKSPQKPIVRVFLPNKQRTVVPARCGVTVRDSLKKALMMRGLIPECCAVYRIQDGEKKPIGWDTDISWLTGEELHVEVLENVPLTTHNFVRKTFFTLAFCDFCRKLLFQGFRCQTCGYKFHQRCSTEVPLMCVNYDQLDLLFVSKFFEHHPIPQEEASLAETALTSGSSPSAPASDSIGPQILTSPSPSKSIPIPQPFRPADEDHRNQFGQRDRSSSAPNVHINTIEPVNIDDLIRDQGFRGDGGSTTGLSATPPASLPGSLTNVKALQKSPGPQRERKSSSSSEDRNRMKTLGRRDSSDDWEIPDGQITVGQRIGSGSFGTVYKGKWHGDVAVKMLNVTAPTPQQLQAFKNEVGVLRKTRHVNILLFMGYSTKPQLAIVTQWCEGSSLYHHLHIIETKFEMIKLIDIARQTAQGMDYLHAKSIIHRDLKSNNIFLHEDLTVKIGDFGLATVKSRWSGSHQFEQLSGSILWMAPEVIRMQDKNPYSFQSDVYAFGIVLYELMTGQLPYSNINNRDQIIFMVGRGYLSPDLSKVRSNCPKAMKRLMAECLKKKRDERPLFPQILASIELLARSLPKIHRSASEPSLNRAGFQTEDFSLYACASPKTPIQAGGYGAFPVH

One may read the IC50 as the concentration that gives 50% inhibition. In the case of `CNC(=O)c1cc(Oc2ccc(C3=NNC(c4ccc(Br)cc4)C3)cc2)ccn1` (configuration not stated), the 50% inhibitory concentration (IC50) was 57.6 µM with HepG2, 21 µM with A549 and above 50 µM in the assay with PC-3.

`CNC(=O)c1cc(Oc2ccc(C3=NN(C(N)=S)C(c4ccc(Cl)cc4)C3)cc2)ccn1` (configuration not stated): the IC50 in the assay with HepG2, in the assay on A549 and in the assay with PC-3 was above 50 µM each time.

Take `CNC(=O)c1cc(Oc2ccc(C3=NNC(c4cccc(Cl)c4Cl)C3)cc2)ccn1` (configuration not stated): the figures for the IC50 with HepG2 and with A549 were 4.99 µM and 12.1 µM, respectively.

Turning to `CNC(=O)c1cc(Oc2ccc(C3=NNC(c4ccc(F)cc4Cl)C3)cc2)ccn1` (configuration not stated), the 50% inhibitory concentration (IC50) in the assay on HepG2 was determined as 11.5 µM; with A549, 13.7 µM; in the assay on PC-3, 24.2 µM.

Turning to `CNC(=O)c1cc(Oc2ccc(C3CC(c4ccc(Br)cc4)=NN3)cc2)ccn1` (configuration not stated), the IC50 with HepG2 was found to be 16.9 µM; in the assay with MCF7, 15.3 µM.

Take `CNC(=O)c1cc(Oc2ccc(C3=NN(C(N)=S)C(c4cccc(Cl)c4Cl)C3)cc2)ccn1` (configuration not stated): the results for the 50% inhibitory concentration (IC50) in the assay on HepG2, in the assay with A549 and in the assay on PC-3 were 1.89 µM, above 50 µM and 15.9 µM, respectively.

Take `CNC(=O)c1cc(Oc2ccc(C3=NNC(c4ccc(OC)c(OC)c4OC)C3)cc2)ccn1` (configuration not stated): the values for the IC50 in the assay with HepG2, with MCF7 and with A549 were 15.7 µM, 9.94 µM and 19 µM, respectively.

As for `CNC(=O)c1cc(Oc2ccc(C3=NNC(c4ccc(Cl)cc4Cl)C3)cc2)ccn1` (configuration not stated), the IC50 in the assay on A549 came out at 6.93 µM; with PC-3 it was 7.3 µM.

Consider `CNC(=O)c1cc(Oc2ccc(NC(=O)Nc3ccc(Cl)c(C(F)(F)F)c3)cc2)ccn1` [SORAFENIB], for which the IC50 is 2.92 µM with A549 and 3.18 to 3.24 µM in the assay on PC-3.

For the compound `CNC(=O)c1cc(Oc2ccc(C3=NNC(c4ccc(C#N)cc4)C3)cc2)ccn1` (configuration not stated), the results for the IC50 with HepG2, in the assay with A549 and with PC-3 were 15 µM, 17.4 µM and 9.91 µM, respectively.

Take `CNC(=O)c1cc(Oc2ccc(C3=NN(C(N)=S)C(c4ccc(C#N)cc4)C3)cc2)ccn1` (configuration not stated): the IC50 in the assay on HepG2, in the assay with A549 and with PC-3 was above 50 µM each time.

Consider `CNC(=O)c1cc(Oc2ccc(C3=NNC(c4cccc([N+](=O)[O-])c4)C3)cc2)ccn1` (configuration not stated), for which the IC50 in the assay on HepG2 came out at 26.5 µM; in the assay on MCF7, 35.4 µM.

Turning to `CNC(=O)c1cc(Oc2ccc(C3=NN(C(N)=S)C(c4ccc(F)cc4)C3)cc2)ccn1` (configuration not stated), the IC50 is above 50 µM with HepG2, 19.4 µM with A549 and above 50 µM in the assay on PC-3.

Take `CNC(=O)c1cc(Oc2ccc(C3=NNC(c4ccc(F)cc4)C3)cc2)ccn1` (configuration not stated): the IC50 in the assay on HepG2 is 5.28 µM; in the assay with MCF7, 9.48 µM; with A549 it was 15.1 µM; with PC-3 it was 6.77 µM.

On to `CNC(=O)c1cc(Oc2ccc(C3=NNC(c4ccccc4)C3)cc2)ccn1` (configuration not stated), for which the IC50 in the assay on HepG2 worked out at 1.5 µM; in assay [1] it was 3.9 µM; with MCF7 it was 1.24 µM; in assay [2], 2.3 µM; with A549, 8.6 µM; with PC-3 it was 4.52 µM.

Regarding `CNC(=O)c1cc(Oc2ccc(C3CC(c4ccc([N+](=O)[O-])cc4)=NN3)cc2)ccn1` (configuration not stated), the half-inhibitory concentration (IC50) in the assay on HepG2 is 28.9 µM; in assay [1] it was above 50 µM; in the assay on MCF7 it was 8.03 µM; in assay [2], above 50 µM.

In the case of `CNC(=O)c1cc(Oc2ccc(C3=NNC(c4ccc(Cl)c(Cl)c4)C3)cc2)ccn1` (configuration not stated), the IC50 turned out to be 14.4 µM in the assay with HepG2, 10.7 µM in the assay with A549 and 36.2 µM with PC-3.

On to `CNC(=O)c1cc(Oc2ccc(C3=NNC(c4ccc(OC)cc4)C3)cc2)ccn1` (configuration not stated), for which the concentration for half-maximal inhibition (IC50) in the assay on HepG2 was 9.64 µM; in assay [1], above 50 µM; in the assay on MCF7, 11 µM; in assay [2] it was above 50 µM; in the assay with A549, 13.1 µM; in the assay with PC-3 it was 7.74 µM.

As for `CNC(=O)c1cc(Oc2ccc(C3=NNC(c4ccc([N+](=O)[O-])cc4)C3)cc2)ccn1` (configuration not stated), the IC50 in the assay with HepG2 is above 50 µM; in the assay with A549, 19.5 µM; with PC-3 it was above 50 µM.

Consider `CNC(=O)c1cc(Oc2ccc(C3=NNC(c4cc(OC)c(OC)c(OC)c4)C3)cc2)ccn1` (configuration not stated), for which the figures for the IC50 in the assay with HepG2, in the assay on A549 and with PC-3 were 24.3 µM, 37.1 µM and 28.3 µM, respectively.

Consider `CNC(=O)c1cc(Oc2ccc(C3=NN(C(N)=S)C(c4cccc([N+](=O)[O-])c4)C3)cc2)ccn1` (configuration not stated), for which the IC50 with HepG2, with A549 and in the assay with PC-3 was above 50 µM throughout.

For the compound `CNC(=O)c1cc(Oc2ccc(C3CC(c4ccc(Cl)cc4)=NN3)cc2)ccn1` (configuration not stated), the figures for the half-maximal inhibitory concentration (IC50) in the assay on HepG2, in the assay with MCF7 and with A549 were 10.9 µM, 15.3 µM and 20.5 µM, respectively.

Turning to `CNC(=O)c1cc(Oc2ccc(C3CC(c4ccc([N+](=O)[O-])cc4)=NN3C(N)=S)cc2)ccn1` (configuration not stated), the IC50 with HepG2, in the assay with A549 and with PC-3 was above 50 µM each time.

These data come from ChEMBL document CHEMBL4177575 (Bioorg Med Chem, 2017).
